The term IC50 denotes the concentration needed to halve the response being measured. For orientation: inhibition means the drop in the measured response relative to a control, in per cent. The MRT is a mean duration of stay, worked out from the concentration-time curve.

In series [1] the target is Mitogen-activated protein kinase 3 (Homo sapiens, UniProt P27361). As to the kind of experiment: Inhibition of ERK1 in human HeLa cells lysate pre incubated for 15 mins followed by ADP acyl phosphate probe addition and measured after 10 mins by LC-MS/MS analysis. The format is subcellular.
Series [2] addresses Phosphatidylinositol 5-phosphate 4-kinase type-2 beta (Homo sapiens) (UniProt P78356). The series can be described thus: Inhibition of PIP5K2B in human HeLa cells lysate at 2 uM pre incubated for 15 mins followed by ATP acyl phosphate probe addition and measured after 10 mins by LC-MS/MS analysis relative to control. The format is subcellular. To be noted: time 25.0 min.
The target in series [3] is T1, Serine/threonine-protein kinase 4 (Homo sapiens) (UniProt Q13043).
T1 sequence (whole entry): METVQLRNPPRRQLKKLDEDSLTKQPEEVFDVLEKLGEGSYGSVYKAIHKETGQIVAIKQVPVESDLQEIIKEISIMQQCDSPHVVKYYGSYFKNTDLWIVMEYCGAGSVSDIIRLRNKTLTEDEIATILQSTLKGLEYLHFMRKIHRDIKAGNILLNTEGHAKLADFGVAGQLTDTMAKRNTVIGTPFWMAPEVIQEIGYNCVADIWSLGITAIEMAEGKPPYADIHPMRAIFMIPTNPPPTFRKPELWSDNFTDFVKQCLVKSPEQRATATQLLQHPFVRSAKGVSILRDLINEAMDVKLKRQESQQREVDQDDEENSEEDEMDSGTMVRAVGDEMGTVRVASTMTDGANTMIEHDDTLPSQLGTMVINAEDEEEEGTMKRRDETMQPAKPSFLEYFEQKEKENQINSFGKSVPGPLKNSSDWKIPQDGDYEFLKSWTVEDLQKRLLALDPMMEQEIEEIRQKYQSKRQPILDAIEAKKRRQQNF
As to the kind of experiment: Inhibition of MST1 in human HeLa cells lysate at 50 uM pre incubated for 15 mins followed by ADP acyl phosphate probe addition and measured after 10 mins by LC-MS/MS analysis relative to control. The format is subcellular. To be noted: time 25.0 min.

In series [4] the target is Tyrosine-protein kinase receptor UFO (Homo sapiens) (UniProt P30530). The series can be described thus: Inhibition of AXL in human HeLa cells lysate at 10 uM pre incubated for 15 mins followed by ADP acyl phosphate probe addition and measured after 10 mins by LC-MS/MS analysis relative to control. The format is subcellular. To be noted: time 25.0 min. Put shortly: (§1)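 KiNativ-type profiling in HeLa lysate (5 mg/mL total protein). Lysate preincubated 15 min with inhibitor at 50, 10, 2, 0.8 or 0 μM, then ATP or ADP acylphosphate probe added (5 μM final) for 10 min. Reaction stopped with urea and analysed by targeted MS, using up to four fragment ions per kinase peptide-probe conjugate. % inhibition calculated against untreated lysate. Duplicate reactions.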

The target of series [5] is p38 delta/gamma (Homo sapiens) (UniProt O15264+P53778). The series can be described thus: Inhibition of p38d/p38g in human HeLa cells lysate at 50 uM pre incubated for 15 mins followed by ATP acyl phosphate probe addition and measured after 10 mins by LC-MS/MS analysis relative to control. The format is subcellular. To be noted: time 25.0 min.
Series [6] concerns the target T2, Serine/threonine-protein kinase Sgk3 (Homo sapiens) (UniProt Q96BR1).
T2 sequence (whole entry): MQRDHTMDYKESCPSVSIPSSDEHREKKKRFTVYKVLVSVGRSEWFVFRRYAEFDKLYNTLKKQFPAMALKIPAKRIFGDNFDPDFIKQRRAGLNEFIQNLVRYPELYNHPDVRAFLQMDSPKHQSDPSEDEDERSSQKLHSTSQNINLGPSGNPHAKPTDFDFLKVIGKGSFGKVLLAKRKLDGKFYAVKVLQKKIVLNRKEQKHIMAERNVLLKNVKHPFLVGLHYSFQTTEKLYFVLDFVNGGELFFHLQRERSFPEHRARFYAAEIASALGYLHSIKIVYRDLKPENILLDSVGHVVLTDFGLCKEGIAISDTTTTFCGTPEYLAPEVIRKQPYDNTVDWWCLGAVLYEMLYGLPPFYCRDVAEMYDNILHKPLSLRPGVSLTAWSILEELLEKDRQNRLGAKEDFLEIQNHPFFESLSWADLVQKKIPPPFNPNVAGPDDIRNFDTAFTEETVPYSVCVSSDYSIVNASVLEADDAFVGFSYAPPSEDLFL
As to the kind of experiment: Inhibition of SGK3 in human HeLa cells lysate at 2 uM pre incubated for 15 mins followed by ADP acyl phosphate probe addition and measured after 10 mins by LC-MS/MS analysis relative to control. To be noted: time 25.0 min. The format is subcellular.

The target of series [7] is Serine/threonine-protein kinase DCLK1 (Homo sapiens) (UniProt O15075). The series can be described thus: Inhibition of DCAMKL1 (unknown origin) assessed as remaining activity at 10 uM by ATP-competition binding assay relative to control.
Series [8] addresses Phosphatidylinositol 4-kinase alpha (Homo sapiens, UniProt P42356). As to the kind of experiment: Inhibition of PIK4CA in human HeLa cells lysate pre incubated for 15 mins followed by ATP acyl phosphate probe addition and measured after 10 mins by LC-MS/MS analysis. The series is classed as subcellular.
Series [9] is described as follows: MRT in Sprague-Dawley rat at 1 mg/kg, iv measured up to 8 hrs by LC-MS/MS analysis. To be noted: in vivo. The series is classed as ADME, organism-based.
Series [10] can be described thus: Inhibition of PCTAIRE2/3 in human HeLa cells lysate at 10 uM pre incubated for 15 mins followed by ADP acyl phosphate probe addition and measured after 10 mins by LC-MS/MS analysis relative to control. To be noted: 25 min, condition cancer.
Series [11] concerns the target Dual specificity mitogen-activated protein kinase kinase 6 (Homo sapiens, UniProt P52564). As to the kind of experiment: Inhibition of MAP2K6 in human HeLa cells lysate pre incubated for 15 mins followed by ATP acyl phosphate probe addition and measured after 10 mins by LC-MS/MS analysis. The series is classed as subcellular.
In series [12] the target is Hepatocyte growth factor receptor (Homo sapiens, UniProt P08581). The series can be described thus: Inhibition of MET in human HeLa cells lysate pre incubated for 15 mins followed by ATP acyl phosphate probe addition and measured after 10 mins by LC-MS/MS analysis. The series is classed as subcellular.
The target in series [13] is Serine/threonine-protein kinase LATS1 (Homo sapiens) (UniProt O95835). As to the kind of experiment: Inhibition of LATS1 in human HeLa cells lysate at 2 uM pre incubated for 15 mins followed by ATP acyl phosphate probe addition and measured after 10 mins by LC-MS/MS analysis relative to control. The format is subcellular. To be noted: time 25.0 min.
The target of series [14] is T1, Serine/threonine-protein kinase 4 (Homo sapiens). As to the kind of experiment: Inhibition of MST1 in human HeLa cells lysate at 10 uM pre incubated for 15 mins followed by ADP acyl phosphate probe addition and measured after 10 mins by LC-MS/MS analysis relative to control. The format is subcellular. To be noted: time 25.0 min.
Series [15] deals with Serine/threonine-protein kinase A-Raf (Homo sapiens, UniProt P10398). As to the kind of experiment: Inhibition of ARAF in human HeLa cells lysate pre incubated for 15 mins followed by ATP acyl phosphate probe addition and measured after 10 mins by LC-MS/MS analysis. The series is classed as subcellular. The method in brief: as §1
The target of series [16] is Serine/threonine-protein kinase Nek7 (Homo sapiens, UniProt Q8TDX7). As to the kind of experiment: Inhibition of NEK7 in human HeLa cells lysate at 50 uM pre incubated for 15 mins followed by ADP acyl phosphate probe addition and measured after 10 mins by LC-MS/MS analysis relative to control. The format is subcellular. To be noted: time 25.0 min.
Series [17] concerns the target Protein kinase C theta type (Homo sapiens, UniProt Q04759). As to the kind of experiment: Inhibition of PKCtheta in human HeLa cells lysate at 10 uM pre incubated for 15 mins followed by ATP acyl phosphate probe addition and measured after 10 mins by LC-MS/MS analysis relative to control. The series is classed as subcellular. To be noted: time 25.0 min.

Mitogen-activated protein kinase 3, sequence (P27361 whole entry): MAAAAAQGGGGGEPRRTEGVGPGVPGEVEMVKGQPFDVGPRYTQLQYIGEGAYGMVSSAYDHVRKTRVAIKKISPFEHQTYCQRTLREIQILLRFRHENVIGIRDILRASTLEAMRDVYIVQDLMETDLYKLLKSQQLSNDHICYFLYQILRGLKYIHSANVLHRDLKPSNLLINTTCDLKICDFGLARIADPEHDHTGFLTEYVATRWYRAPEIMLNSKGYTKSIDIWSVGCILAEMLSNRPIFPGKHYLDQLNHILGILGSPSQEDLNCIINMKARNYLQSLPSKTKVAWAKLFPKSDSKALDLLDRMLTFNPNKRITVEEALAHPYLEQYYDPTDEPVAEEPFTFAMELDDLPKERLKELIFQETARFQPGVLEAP
Serine/threonine-protein kinase LATS1 (Homo sapiens), sequence (O95835 whole entry): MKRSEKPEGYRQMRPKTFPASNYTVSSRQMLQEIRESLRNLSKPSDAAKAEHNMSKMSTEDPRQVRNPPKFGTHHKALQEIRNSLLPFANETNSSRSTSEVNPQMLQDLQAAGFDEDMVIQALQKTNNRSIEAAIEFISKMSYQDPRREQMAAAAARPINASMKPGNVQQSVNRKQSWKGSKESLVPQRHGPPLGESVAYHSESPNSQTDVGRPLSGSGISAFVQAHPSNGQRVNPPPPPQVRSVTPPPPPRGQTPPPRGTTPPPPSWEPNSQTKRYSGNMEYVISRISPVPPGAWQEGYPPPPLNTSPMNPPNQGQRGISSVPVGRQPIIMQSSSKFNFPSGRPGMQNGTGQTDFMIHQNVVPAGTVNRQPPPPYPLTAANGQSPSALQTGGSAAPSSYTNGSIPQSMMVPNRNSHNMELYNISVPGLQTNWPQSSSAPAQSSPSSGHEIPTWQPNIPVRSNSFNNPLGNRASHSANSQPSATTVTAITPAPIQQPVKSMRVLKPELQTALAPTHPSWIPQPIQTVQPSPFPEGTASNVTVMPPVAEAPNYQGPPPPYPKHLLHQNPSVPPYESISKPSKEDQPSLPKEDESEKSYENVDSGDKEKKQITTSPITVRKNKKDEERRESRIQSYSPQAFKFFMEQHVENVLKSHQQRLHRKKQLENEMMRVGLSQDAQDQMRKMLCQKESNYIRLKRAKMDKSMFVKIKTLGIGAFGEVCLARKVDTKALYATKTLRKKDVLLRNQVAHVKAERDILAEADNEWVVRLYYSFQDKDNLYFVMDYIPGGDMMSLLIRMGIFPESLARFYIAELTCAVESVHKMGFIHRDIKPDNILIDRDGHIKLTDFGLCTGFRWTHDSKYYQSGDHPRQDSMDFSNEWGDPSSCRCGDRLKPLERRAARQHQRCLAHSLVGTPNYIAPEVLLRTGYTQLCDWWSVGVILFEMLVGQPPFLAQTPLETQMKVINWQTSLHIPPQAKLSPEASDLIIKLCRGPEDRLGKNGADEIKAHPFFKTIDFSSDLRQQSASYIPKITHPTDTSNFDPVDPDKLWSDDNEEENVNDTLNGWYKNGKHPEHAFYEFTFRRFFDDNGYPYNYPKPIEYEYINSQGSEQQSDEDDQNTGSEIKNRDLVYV
Hepatocyte growth factor receptor, sequence (P08581 whole entry): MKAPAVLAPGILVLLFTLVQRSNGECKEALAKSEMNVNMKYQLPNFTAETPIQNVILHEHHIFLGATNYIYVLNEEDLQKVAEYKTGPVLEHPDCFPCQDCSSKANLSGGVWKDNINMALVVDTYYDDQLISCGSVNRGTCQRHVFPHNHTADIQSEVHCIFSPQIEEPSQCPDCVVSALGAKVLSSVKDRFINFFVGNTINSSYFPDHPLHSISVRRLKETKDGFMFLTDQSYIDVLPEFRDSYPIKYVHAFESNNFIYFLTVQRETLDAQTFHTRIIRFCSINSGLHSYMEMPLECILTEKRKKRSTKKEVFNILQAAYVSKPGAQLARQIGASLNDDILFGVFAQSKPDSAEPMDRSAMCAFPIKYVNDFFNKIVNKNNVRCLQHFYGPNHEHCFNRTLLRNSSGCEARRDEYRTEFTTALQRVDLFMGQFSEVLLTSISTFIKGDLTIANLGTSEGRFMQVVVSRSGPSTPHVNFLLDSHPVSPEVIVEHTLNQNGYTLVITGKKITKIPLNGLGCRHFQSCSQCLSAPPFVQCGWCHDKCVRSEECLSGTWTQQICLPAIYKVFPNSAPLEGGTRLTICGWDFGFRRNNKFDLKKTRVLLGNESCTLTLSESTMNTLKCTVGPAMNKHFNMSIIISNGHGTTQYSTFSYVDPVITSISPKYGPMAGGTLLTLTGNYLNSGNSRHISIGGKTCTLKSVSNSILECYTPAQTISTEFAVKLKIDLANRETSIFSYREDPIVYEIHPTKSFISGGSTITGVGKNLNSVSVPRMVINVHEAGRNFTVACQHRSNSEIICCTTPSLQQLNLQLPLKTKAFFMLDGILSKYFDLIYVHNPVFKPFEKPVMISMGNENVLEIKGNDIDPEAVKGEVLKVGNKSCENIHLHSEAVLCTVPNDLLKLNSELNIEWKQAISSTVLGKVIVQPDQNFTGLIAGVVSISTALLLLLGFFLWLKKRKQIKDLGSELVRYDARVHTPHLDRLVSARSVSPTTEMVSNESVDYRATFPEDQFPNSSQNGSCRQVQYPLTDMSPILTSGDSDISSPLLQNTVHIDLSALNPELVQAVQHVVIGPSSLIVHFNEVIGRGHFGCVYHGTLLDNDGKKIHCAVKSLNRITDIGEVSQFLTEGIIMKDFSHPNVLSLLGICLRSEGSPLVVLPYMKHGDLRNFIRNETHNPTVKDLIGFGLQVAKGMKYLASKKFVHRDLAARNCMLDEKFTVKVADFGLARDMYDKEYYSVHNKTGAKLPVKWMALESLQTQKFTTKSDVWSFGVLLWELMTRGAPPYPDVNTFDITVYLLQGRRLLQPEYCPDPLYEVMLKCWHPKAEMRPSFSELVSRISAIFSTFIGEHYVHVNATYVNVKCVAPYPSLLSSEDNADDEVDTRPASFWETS
Serine/threonine-protein kinase A-Raf, sequence (P10398 whole entry): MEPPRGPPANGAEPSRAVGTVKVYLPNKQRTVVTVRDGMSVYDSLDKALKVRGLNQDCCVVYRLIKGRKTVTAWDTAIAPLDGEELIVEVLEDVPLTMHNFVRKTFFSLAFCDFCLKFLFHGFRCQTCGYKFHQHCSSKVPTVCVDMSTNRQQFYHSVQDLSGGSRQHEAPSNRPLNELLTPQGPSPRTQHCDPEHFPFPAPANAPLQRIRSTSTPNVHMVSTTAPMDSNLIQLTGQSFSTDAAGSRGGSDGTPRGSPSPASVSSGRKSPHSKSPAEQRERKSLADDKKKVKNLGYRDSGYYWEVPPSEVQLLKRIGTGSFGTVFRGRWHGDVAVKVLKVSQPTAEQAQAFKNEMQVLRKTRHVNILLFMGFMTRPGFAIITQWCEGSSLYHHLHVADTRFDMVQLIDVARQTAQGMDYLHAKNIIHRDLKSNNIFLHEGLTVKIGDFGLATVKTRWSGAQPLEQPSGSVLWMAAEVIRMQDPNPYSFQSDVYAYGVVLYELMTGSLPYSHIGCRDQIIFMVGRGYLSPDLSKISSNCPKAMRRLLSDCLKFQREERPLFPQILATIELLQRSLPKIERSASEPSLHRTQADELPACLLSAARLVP
Dual specificity mitogen-activated protein kinase kinase 6, sequence (P52564 whole entry): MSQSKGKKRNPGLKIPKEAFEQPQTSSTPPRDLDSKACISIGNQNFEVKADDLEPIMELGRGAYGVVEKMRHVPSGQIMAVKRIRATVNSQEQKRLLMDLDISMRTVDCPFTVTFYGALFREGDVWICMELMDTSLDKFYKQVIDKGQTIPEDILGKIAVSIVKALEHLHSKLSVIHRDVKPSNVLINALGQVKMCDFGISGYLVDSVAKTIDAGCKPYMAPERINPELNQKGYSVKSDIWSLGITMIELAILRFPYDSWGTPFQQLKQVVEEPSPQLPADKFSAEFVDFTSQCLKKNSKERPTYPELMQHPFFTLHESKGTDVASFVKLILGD
Protein kinase C theta type, sequence (Q04759 whole entry, looked up): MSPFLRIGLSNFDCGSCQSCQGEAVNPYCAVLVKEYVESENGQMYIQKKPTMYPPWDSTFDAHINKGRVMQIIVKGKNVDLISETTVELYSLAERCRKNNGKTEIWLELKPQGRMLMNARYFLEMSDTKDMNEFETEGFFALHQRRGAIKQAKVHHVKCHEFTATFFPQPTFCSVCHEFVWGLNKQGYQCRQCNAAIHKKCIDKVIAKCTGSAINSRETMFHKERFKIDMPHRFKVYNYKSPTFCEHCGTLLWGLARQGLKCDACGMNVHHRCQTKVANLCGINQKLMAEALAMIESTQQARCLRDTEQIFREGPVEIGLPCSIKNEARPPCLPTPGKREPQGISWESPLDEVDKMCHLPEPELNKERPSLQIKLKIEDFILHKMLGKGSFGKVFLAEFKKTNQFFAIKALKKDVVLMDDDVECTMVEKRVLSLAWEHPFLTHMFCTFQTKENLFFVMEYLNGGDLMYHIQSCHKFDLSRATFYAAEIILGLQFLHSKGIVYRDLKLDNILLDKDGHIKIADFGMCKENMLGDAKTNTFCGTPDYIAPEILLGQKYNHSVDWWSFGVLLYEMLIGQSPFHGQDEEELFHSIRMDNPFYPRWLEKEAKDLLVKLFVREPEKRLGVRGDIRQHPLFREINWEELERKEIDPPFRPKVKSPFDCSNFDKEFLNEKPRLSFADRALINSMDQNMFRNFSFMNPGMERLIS
Phosphatidylinositol 5-phosphate 4-kinase type-2 beta (Homo sapiens), sequence (P78356 whole entry): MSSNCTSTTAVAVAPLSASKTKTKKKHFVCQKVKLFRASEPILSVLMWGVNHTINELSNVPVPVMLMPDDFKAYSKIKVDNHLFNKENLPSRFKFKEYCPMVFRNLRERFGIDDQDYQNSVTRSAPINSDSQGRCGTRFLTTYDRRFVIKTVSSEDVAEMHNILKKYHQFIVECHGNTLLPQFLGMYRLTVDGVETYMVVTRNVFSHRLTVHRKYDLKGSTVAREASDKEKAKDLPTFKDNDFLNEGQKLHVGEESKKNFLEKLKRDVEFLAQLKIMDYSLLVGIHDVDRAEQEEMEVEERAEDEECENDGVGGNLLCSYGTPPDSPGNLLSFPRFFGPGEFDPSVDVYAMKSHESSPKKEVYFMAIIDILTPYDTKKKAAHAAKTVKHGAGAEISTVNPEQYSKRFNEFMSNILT

Regarding `CCOc1cc(N2CCC(O)CC2)ccc1Nc1ncc2c(n1)N(C)c1ccccc1C(=O)N2C`, the half-maximal inhibitory concentration (IC50) was over 50 µM in series [1]; 36 µM in series [8]; over 50 µM in [11]; over 50 µM in series [12]; over 50 µM in series [15]. Moreover, the inhibition in series [2] is -2.7%; in [3], 10.2%; in series [4], -5.1%; in series [5], 37.2%; in [6], 16.6%; in series [13], 5.7%. Besides, the results for the inhibition in [14], in series [16] and in series [17] were 30.1%, -2.3% and 12.4%, respectively. The Activity in series [7] is 0.9%. For the same compound, in series [9], the MRT is 2.2 h. For the same compound, the inhibition at 10 µM in series [10] was -4.4%.
